Measured values as given in ChEMBL document CHEMBL1124780, “Phenyl selenones: alkyl transfer by selenium-carbon bond cleavage” (J Med Chem, 1990).

Key:
A2780 = test: In vitro cytotoxicity was determined against A2780 human ovarian cell line using NCI screen; format: functional, cell-based
A498 = test: In vitro cytotoxicity was determined against A 498 human renal tumor cell line using NCI screen; format: functional, cell-based
[1] = Half-life after NBP alkylation; format: ADME
Outline: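 NBP alkylation at 37 °C in aqueous acetone (52.2:47.8, v/v) with 40.6 mM NBP (pseudo-first-order excess), 17.4 mM Tris-HCl pH 7.4, and 0.087 or 0.174 mM alkylating agent. First-order rate constants were taken from plots of log(percent remaining alkylating species) vs time. Adduct was read at 560 nm after triethylamine alkalization.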

[2] = Pseudo first order rate constant of NBP alkylation was determined at 37 degree Centigrade; format: ADME
Outline: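 Alkylating agent (0.087 or 0.174 mM) reacted at 37 °C with 4-(4-nitrobenzyl)pyridine (40.6 mM, pseudo-first-order excess). Medium was aqueous acetone (52.2:47.8 v/v) with 17.4 mM Tris-HCl, pH 7.4. k' was taken from plots of log(% remaining alkylating species) vs time.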

CCRF-SB = test: In vitro cytotoxicity was determined against CCRF-SB human leukemia cell line using NCI screen; format: functional, cell-based
Homo sapiens [3] = organism: Homo sapiens; test: In vitro cytotoxicity was determined against CALU 3 human non-small cell lung carcinoma cell line using BACTEC screen; format: functional
CCRF-CEM [4] = test: In vitro growth inhibition against CCRF-CEM human lymphoblast cells; format: functional, cell-based
Outline: (§1)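 Cells were exposed to drug in vitro for 48 h (L1210 murine leukemia; CCRF-CEM human lymphoblast). The value is the drug concentration giving 50% growth inhibition.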

CCRF-CEM [5] = test: In vitro cytotoxicity was determined against CCRF-CEM human leukemia cell line using NCI screen; format: functional, cell-based
COLO 320 [6] = test: In vitro cytotoxicity was determined against COLO 320 human colon tumor cell line using BACTEC screen; format: functional, cell-based
COLO 320 [7] = test: In vitro cytotoxicity was determined against COLO 320 DM human colon tumor cell line using NCI screen; format: functional, cell-based
IGROV-1 = test: In vitro cytotoxicity was determined against IGROVI human ovarian cell line using NCI screen; format: functional, cell-based
HCT-116 = test: In vitro cytotoxicity was determined against COLO 320 DM,HCT-15, COLO-205, HCT116 HCC 2998, KM20L2, KM12 human colon tumor cell line using NCI screen; format: functional, cell-based
NCI-H460 = test: In vitro cytotoxicity was determined against H460 human non-small cell lung carcinoma cell line using NCI screen; format: functional, cell-based
HCT-15 = test: In vitro cytotoxicity was determined against HCT-15 human colon tumor cell line using NCI screen; format: functional, cell-based
HOP-62 = test: In vitro cytotoxicity was determined against HOP-62 human non-small cell lung carcinoma cell line using NCI screen; format: functional, cell-based
HT-29 = test: In vitro cytotoxicity was determined against HT-29 human colon tumor cell line using BACTEC screen; format: functional, cell-based
NCI-H23 = test: In vitro cytotoxicity was determined against H23 human non-small cell lung carcinoma cell line using NCI screen; format: functional, cell-based
HCC 2998 = test: In vitro cytotoxicity was determined against HCC 2998 human colon tumor cell line using NCI screen; format: functional, cell-based
Hs-578T = test: In vitro cytotoxicity was determined against Hs 578.T human breast tumor cell line using BACTEC screen; format: functional, cell-based
KM-20L2 = test: In vitro cytotoxicity was determined against KM20L2 human colon tumor cell line using NCI screen; format: functional, cell-based
K562 = test: In vitro cytotoxicity was determined against K-562 human leukemia cell line using NCI screen; format: functional, cell-based
M19-MEL = test: In vitro cytotoxicity was determined against M19-MEL human melanoma cell line using NCI screen; format: functional, cell-based
KM12 = test: In vitro cytotoxicity was determined against KM12 human colon tumor cell line using NCI screen; format: functional, cell-based
LOX IMVI = test: In vitro cytotoxicity was determined against LOX human melanoma cell line using NCI screen; format: functional, cell-based
L1210 = test: In vitro growth inhibition against L1210 murine leukemia cells; format: functional, cell-based; settings: Mus musculus; outline: as §1
Malme-3M = test: In vitro cytotoxicity was determined against MALME-3M human melanoma cell line using NCI screen; format: functional, cell-based
MCF7 = test: In vitro cytotoxicity was determined against MCF-7M human breast tumor cell line using BACTEC screen; format: functional, cell-based
MOLT-4 = test: In vitro cytotoxicity was determined against MOLT-4 human leukemia cell line using NCI screen; format: functional, cell-based
OVCAR-5 = test: In vitro cytotoxicity was determined against OVCAR5 human ovarian cell line using NCI screen; format: functional, cell-based
OM-1 = test: In vitro cytotoxicity was determined against OM-1 human colon tumor cell line using BACTEC screen; format: functional, cell-based
RPMI-8226 = test: In vitro cytotoxicity was determined against RPMI 8226 human leukemia cell line using NCI screen; format: functional, cell-based
SF-268 = test: In vitro cytotoxicity was determined against SF-268 human CNS tumor cell line using NCI screen; format: functional, cell-based
SNB-19 = test: In vitro cytotoxicity was determined against SNB19 human CNS tumor cell line using NCI screen; format: functional, cell-based
SNB-78 = test: In vitro cytotoxicity was determined against SNB78 human CNS tumor cell line using NCI screen; format: functional, cell-based
SF-539 = test: In vitro cytotoxicity was determined against SF-539 human CNS tumor cell line using NCI screen; format: functional, cell-based
SN12C [8] = test: (§2) In vitro cytotoxicity was determined against SN12 KI human renal tumor cell line using NCI screen; format: functional, cell-based
SK-MEL-5 = test: In vitro cytotoxicity was determined against SK-MEL-5 human melanoma cell line using NCI screen; format: functional, cell-based
Homo sapiens [9] = organism: Homo sapiens; test: In vitro cytotoxicity was determined against SKLU human non-small cell lung carcinoma cell line using BACTEC screen; format: functional
SK-MES-1 = test: In vitro cytotoxicity was determined against SKMES human non-small cell lung carcinoma cell line using BACTEC screen; format: functional, cell-based
SK-MEL-28 = test: In vitro cytotoxicity was determined against SK-MEL-28 human melanoma cell line using NCI screen; format: functional, cell-based
TE-671 = test: In vitro cytotoxicity was determined against TE671 human CNS tumor cell line using NCI screen; format: functional, cell-based
UO-31 = test: In vitro cytotoxicity was determined against UO-31 human renal tumor cell line using NCI screen; format: functional, cell-based
U-251 = test: In vitro cytotoxicity was determined against U251 human CNS tumor cell line using NCI screen; format: functional, cell-based
UACC-257 = test: In vitro cytotoxicity was determined against UACC-257 human melanoma cell line using NCI screen; format: functional, cell-based
UACC-62 = test: In vitro cytotoxicity was determined against UACC-62 human melanoma cell line using NCI screen; format: functional, cell-based
HOP-18 = test: In vitro cytotoxicity was determined against HOP-18 human non-small cell lung carcinoma cell line using NCI screen; format: functional, cell-based
HOP-19 = test: In vitro cytotoxicity was determined against HOP-19 human non-small cell lung carcinoma cell line using NCI screen; format: functional, cell-based
SK-MEL-2 = test: In vitro cytotoxicity was determined against SK-MEL-2 human melanoma cell line using NCI screen; format: functional, cell-based
SN12C [10] = test: as §2; format: functional, cell-based; remark: listed apart in the source
SK-OV-3 = test: In vitro cytotoxicity was determined against SKOV-3 human ovarian cell line using NCI screen; format: functional, cell-based
SF-295 = test: In vitro cytotoxicity was determined against SF-295, U251, SNB19 human CNS tumor cell line using NCI screen; format: functional, cell-based
COLO 205 = test: In vitro cytotoxicity was determined against COLO-205 human colon tumor cell line using NCI screen; format: functional, cell-based

With `O=[Se](=O)(CCCl)c1ccccc1` the IC50 (A2780) was 7.8 µM, the IC50 (A498) was 4.6 µM and the half-life [1] was 8.37 h. The k' [2] was 0.00138 min⁻¹, the IC50 (CCRF-SB) was 0.45 µM and the IC50 (Homo sapiens [3]) was 2.2 µM. It also gave an IC50 (CCRF-CEM [4]) of 0.15 µM, an IC50 (CCRF-CEM [5]) of 0.45 µM and an IC50 (COLO 320 [6]) of 1.2 µM. For the same molecule, the IC50 (COLO 320 [7]) was 2.3 µM, the IC50 (IGROV-1) was 7.8 µM and the IC50 (HCT-116) was 2.3 µM. The IC50 (NCI-H460) was 4.3 µM, the IC50 (HCT-15) was 2.3 µM and the IC50 (HOP-62) was 4.3 µM. The IC50 (HT-29) was 1.9 µM, the IC50 (NCI-H23) was 4.3 µM and the IC50 (HCC 2998) was 2.3 µM. It also gave an IC50 (Hs-578T) of 0.9 µM, an IC50 (KM-20L2) of 2.3 µM and an IC50 (K562) of 0.45 µM. The IC50 (M19-MEL) was 3.7 µM, the IC50 (KM12) was 2.3 µM and the IC50 (LOX IMVI) was 3.7 µM. For the same molecule, the IC50 (L1210) was 0.55 µM, the IC50 (Malme-3M) was 3.7 µM and the IC50 (MCF7) was over 4 µM. For the same molecule, the IC50 (MOLT-4) was 0.45 µM, the IC50 (OVCAR-5) was 7.8 µM and the IC50 (OM-1) was over 4 µM. The IC50 (RPMI-8226) was 0.45 µM, the IC50 (SF-268) was 6 µM and the IC50 (SNB-19) was 6 µM. It also gave an IC50 (SNB-78) of 6 µM, an IC50 (SF-539) of 6 µM and an IC50 (SN12C [8]) of 4.6 µM. It also gave an IC50 (SK-MEL-5) of 3.7 µM, an IC50 (Homo sapiens [9]) of 0.06 µM and an IC50 (SK-MES-1) of 0.15 µM. For the same molecule, the IC50 (SK-MEL-28) was 3.7 µM, the IC50 (TE-671) was 6 µM and the IC50 (UO-31) was 4.6 µM. The IC50 (U-251) was 6 µM, the IC50 (UACC-257) was 3.7 µM and the IC50 (UACC-62) was 3.7 µM. The IC50 (HOP-18) was 4.3 µM, the IC50 (HOP-19) was 4.3 µM and the IC50 (SK-MEL-2) was 3.7 µM. The IC50 (SN12C [10]) was 4.6 µM, the IC50 (SK-OV-3) was 7.8 µM and the IC50 (SF-295) was 6 µM. It also gave an IC50 (COLO 205) of 2.3 µM.

In the case of `O=[N+]([O-])c1ccc([Se](=O)(=O)CCCl)cc1`, the half-life [1] is reported as 1.08 h, the k' [2] is reported as 0.0104 min⁻¹ and the IC50 (CCRF-CEM [4]) is reported as 0.4 µM. For the same molecule, the IC50 (L1210) was 0.9 µM.

For `CS(=O)(=O)OCCC[Se](=O)(=O)c1ccccc1`, the half-life [1] was 9.55 h, the k' [2] was 0.00121 min⁻¹ and the IC50 (CCRF-CEM [4]) was 0.9 µM. It also gave an IC50 (L1210) of 1.2 µM.

Molecule `ClCC[Se]c1ccccc1` has a half-life [1] of 0.031 h.

Molecule `O=[Se](O)c1ccccc1` [BENZENE SELENOIC ACID] has an IC50 (L1210) of 3 µM.

In the case of `O=C(O)CCCc1ccc(N(CCCl)CCCl)cc1` [CHLORAMBUCIL], the half-life [1] is reported as 7.75 h and the k' [2] is reported as 0.00149 min⁻¹.
